From PMC8819215 (Iranian Journal of Public Health, 2021)
Where two headings read alike, the source gives them in different places.

How the values were obtained:
parasites = conditions: cited from earlier work
[1] = tested on: J774A.1 macrophages cell line; experiment: Cytotoxicity; assay type: cell-based, mice
L. major promastigotes = experiment: Promastigote growth inhibition; assay type: cell-based, Leishmania major
In short: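 Stationary-phase (5 d) L. major MRHO/IR/75/ER promastigotes (1×10^6) were grown at 26 °C in RPMI-1640 with 10% heat-inactivated FCS, pH 7.4. They received TBO (7.8–500 μg/ml) plus 630 nm LED irradiation. MTT at 570 nm was read at 2, 24 and 48 h, as % of untreated OD. IC50 came from dose-response curves, triplicates. SI = macrophage CC50/promastigote IC50.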

L. braziliensis [2] = conditions: 10 μg/ml TBO; cited from earlier work
L. major = conditions: cited from earlier work
L. braziliensis [3] = conditions: in-vitro; cited from earlier work

CN(C)c1ccc2nc3ccc(=[N+](C)C)cc-3sc2c1 [MB, methylene blue]
decrease of parasites viability (parasites; PDT): more than 70% | decrease of parasites viability (parasites; in the dark, higher concentration of MB): up to 50%

Cc1cc2nc3ccc(N(C)C)cc3[s+]c2cc1N.[Cl-] [TBO, Toluidine Blue O]
toxicity to macrophages compared to glucantime (positive control) [1]: less toxicity | cytotoxicity to J774.A1 macrophages ([1]; dark group): no cytotoxic | decrease in viability (L. major promastigotes; PDT, three highest concentrations, after 24 h): more than 70% | toxicity to parasites (L. major promastigotes; dark group (no PDT), highest concentrations): intermediate toxicity | parasite viability (L. braziliensis [2]): significantly reduced

Aluminum phthalocyanine
phototoxicity (L. major; 10.0μM concentration and 10 J/cm^2 irradiation): phototoxic

aluminum phthalocyanine tetra sulfonate
elimination of parasites by PDT (L. braziliensis [3]): effectively eliminated | elimination of parasites by PDT (L. major; in-vitro): effectively eliminated
